{"data": "Experimental data collected from several papers", "target": "D(1A) dopamine receptor (DRD1, Homo sapiens, UniProt P21728)", "note": "Lines come from different studies, so protocols differ."}
{"SMILES": "CCOCc1nc(O)c(-c2nnc(Cc3ccc(Cl)cn3)o2)c(O)c1-c1c(OC)cccc1OC", "observed": "ligand displacement", "method": "radioligand", "quantity": "IC50", "result": "> 30000 nM"}
{"SMILES": "O=C1c2ccccc2CCN1CCCCN1CCN(c2ccccn2)CC1", "observed": "cell-free assay", "method": "radioligand", "quantity": "Ki", "result": "1.66 µM"}
{"SMILES": "CCCCN1CCC(COC(=O)c2ccc(N)c(OCF)c2)CC1", "observed": "cell-free assay", "method": "radioligand", "quantity": "Ki", "result": "> 10 µM"}
{"SMILES": "C[C@@H]1Cc2ccccc2N1C(=O)NCCCCN(C)[C@@H]1Cc2cccc3[nH]c(=O)n(c23)C1", "observed": "ligand displacement", "method": "radioligand", "quantity": "Ki", "result": "> 10 µM"}
{"SMILES": "CCCCOc1c(O)cc(Br)c2c1CN1CCc3cc(OCC(F)F)c(O)cc3[C@@H]1C2", "observed": "cAMP", "action": "antagonist", "method": "TR-FRET", "quantity": "IC50", "result": "318 nM"}
{"SMILES": "COc1ccc2c(c1)C(=O)N(CCCN1CCN(c3ccccc3OC)CC1)C2", "observed": "cell-free assay", "method": "radioligand", "quantity": "Ki", "result": "6.22 µM"}
{"SMILES": "CCCOc1cc2c(cc1O)[C@@H]1Cc3c(Br)cc(O)c(OCC(F)F)c3CN1CC2", "observed": "cAMP", "action": "antagonist", "method": "TR-FRET", "quantity": "IC50", "result": "1450 nM"}
{"SMILES": "O=C1c2ccccc2CCN1CCCCN1CCN(c2cccc(Cl)c2Cl)CC1", "observed": "cell-free assay", "method": "radioligand", "quantity": "Ki", "result": "0.511 µM"}
{"SMILES": "CCCOc1cc2c(cc1O)[C@@H]1Cc3c(Br)cc(O)c(OCC(F)(F)F)c3CN1CC2", "observed": "cAMP", "action": "antagonist", "method": "TR-FRET", "quantity": "IC50", "result": "248 nM"}
{"SMILES": "CN(CCCCNC(=O)c1cc2ccccc2[nH]1)[C@@H]1Cc2cccc3[nH]c(=O)n(c23)C1", "observed": "ligand displacement", "method": "radioligand", "quantity": "Ki", "result": "> 7.9 µM"}
